Values after ≈ are worked out from the molar mass of the structure shown.
Legend:
Helicobacter pylori [1] = test: Antibacterial activity against Helicobacter pylori infected in C57/BL6 mouse assessed as bacterial load in stomach at 10 mg/kg administered twice daily via oral gavage starting from 7 days post inoculation and administered for 7 days (reference value: 5.25 log10CFU); format: functional; settings: time 7 day
Gardnerella vaginalis [2] = test: Antibacterial activity against Gardnerella vaginalis ATCC 49145; format: functional
Clostridioides difficile [3] = test: Antibacterial activity against fluoroquinolone-resistant Clostridioides difficile CB1941 harboring gyrAD71Y/T82A mutant at 1:1 compound to rifampicin molar ratio measured after 3 days in presence of rifampicin; format: functional; settings: CB1941, 72 h, time 3 day
Clostridioides difficile [4] = test: Antibacterial activity against rifampicin-resistant Clostridioides difficile harboring rpoBQ489K mutant; format: functional
Helicobacter pylori [5] = test: Antibacterial activity against metronidazole/rifampicin-resistant Helicobacter pylori CB1893 harboring rpoBL525I/D530N/rdxAR16S mutant measured after 5 days by agar dilution method; format: functional; settings: CB1893, 120 h, time 5 day
Summary of the method: (§1)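 Agar dilution per CLSI. Wild-type ATCC 700392 (CB1531) and its derivatives carry defined resistance determinants. Drugs, alone or in 1:1 molar mixtures, were diluted 2-fold from 100× stocks into Mueller–Hinton agar with aged (≥2 weeks) sheep blood (5% v/v). MIC read after 5 days at 35 °C under microaerobic conditions from a campylobacter gas-generating system.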

Clostridioides difficile [6] = test: Antibacterial activity against rifampicin/fluoroquinolone-resistant Clostridioides difficile CB1942 harboring rpoBQ489K/gyrAD71Y/T82A mutant at 1:1 compound to rifampicin molar ratio measured after 3 days in presence of rifampicin; format: functional; settings: CB1942, 72 h, time 3 day
Helicobacter pylori [7] = test: Antibacterial activity against Helicobacter pylori ATCC 700392 at 1:1 compound to rifabutin molar ratio measured after 5 days in presence of rifabutin by agar dilution method; format: functional; settings: ATCC 700392, 120 h, time 5 day
Summary of the method: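 Agar dilution per CLSI. Wild-type H. pylori ATCC 700392 (CB1531). Drugs prepared from 100× stocks as 2-fold dilutions in Mueller–Hinton agar with aged (≥2 weeks) sheep blood (5% v/v). Combinations were at 1:1 molar ratio. MIC read after 5 days at 35 °C under microaerobic atmosphere from a campylobacter gas-generating system.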

Helicobacter pylori [8] = test: Antibacterial activity against Helicobacter pylori clinical isolate USA; format: functional
Helicobacter pylori [9] = test: Antibacterial activity against metronidazole/rifampicin-resistant Helicobacter pylori CB1893 harboring rpoBL525I/D530N/rdxAR16S mutant at 1:1 compound to rifampicin molar ratio measured after 5 days in presence of rifampicin by agar dilution method; format: functional; settings: CB1893, 120 h, time 5 day
Summary of the method: (§2)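 Agar dilution MIC per CLSI. Resistant derivatives of wild-type ATCC 700392 carrying defined rpoB/rdxA mutations. Test agent combined 1:1 molar with the partner drug. Agents prepared from 100× stocks and serially 2-fold diluted into Mueller–Hinton agar containing 5% v/v aged (≥2 weeks) sheep blood. Plates incubated 5 days at 35 °C under a microaerobic atmosphere from a gas-generating system.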

Phocaeicola vulgatus = test: Antibacterial activity against metronidazole-resistant Bacteroides vulgatus 3490; format: functional
Helicobacter pylori [10] = test: Antibacterial activity against rifampicin-resistant Helicobacter pylori CB1614 harboring rpoBL525I/D530N at 1:1 compound to rifampicin molar ratio measured after 5 days in presence of rifampicin by agar dilution method; format: functional; settings: CB1614, 120 h, time 5 day; summary of the method: as §1
Gardnerella vaginalis [11] = test: Antibacterial activity against Gardnerella vaginalis ATCC 14018; format: functional
Clostridioides difficile [12] = test: Antibacterial activity against Clostridioides difficile clinical isolate USA; format: functional
Helicobacter pylori [13] = test: Antibacterial activity against metronidazole-resistant Helicobacter pylori CB1573 harboring rdxAR16S mutant at 1:1 compound to rifabutin molar ratio measured after 5 days in presence of rifabutin by agar dilution method; format: functional; settings: CB1573, 120 h, time 5 day; summary of the method: as §1
Campylobacter gracilis = test: Antibacterial activity against Bacteroides gracilis ATCC 33236 MMX 1270; format: functional
Syrian golden hamster = test: Antibacterial activity against Clostridioides difficile UNT-103-1 infected in Syrian hamster assessed as mortality at 100 mg/kg, po administered once a daily for 5 days after 18 hrs post 10 mg/kg clindamycin treatment and measured upto 21 days; format: functional, Mesocricetus auratus; settings: time <= 21 day
Summary of the method: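 Male Golden Syrian hamsters (80-90 g), housed singly, were gavaged with C. difficile UNT103-1 grown in sporulation medium broth and diluted to OD600 1 in prereduced broth. […] From 18 h later, drug or vehicle was given by oral gavage once daily for 5 days. Survival was recorded through day 21.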

Clostridioides difficile [14] = test: Antibacterial activity against Clostridioides difficile clinical isolate China; format: functional
Helicobacter pylori [15] = test: Antibacterial activity against metronidazole-resistant Helicobacter pylori CB1573 harboring rdxAR16S mutant measured after 5 days by agar dilution method; format: functional; settings: CB1573, 120 h, time 5 day; summary of the method: as §1
Helicobacter pylori [16] = test: Antibacterial activity against rifampicin resistant Helicobacter pylori harboring rpoBL525I/D530N mutant; format: functional
Clostridioides difficile [17] = test: Antibacterial activity against Clostridioides difficile CB1921 ATCC BAA1382 at 1:1 compound to rifampicin molar ratio measured after 3 days in presence of rifampicin; format: functional; settings: CB1921 ATCC BAA1382, 72 h, time 3 day
Helicobacter pylori [18] = test: Antibacterial activity against rifampicin-resistant Helicobacter pylori CB1902 harboring rpoBV149F mutant at 1:1 compound to rifampicin molar ratio measured after 5 days in presence of rifampicin by agar dilution method; format: functional; settings: CB1902, 120 h, time 5 day; summary of the method: as §1
[19] = system: Porphyromonas asaccharolytica; test: Antibacterial activity against metronidazole-resistant Prevotella asaccharolytica MMX 3552; format: functional
Fusobacterium nucleatum = test: Antibacterial activity against Fusobacterium nucleatum ATCC 10953; format: functional
Veillonella parvula = test: Antibacterial activity against Veillonella parvula ATCC 17745 MMX 1272; format: functional
Bacteroides uniformis = test: Antibacterial activity against Bacteroides uniformis MMX 1277; format: functional
Peptostreptococcus sp. = test: Antibacterial activity against Peptostreptococcus magnus ATCC 14956; format: functional
Clostridioides difficile [20] = test: Antibacterial activity against rifampicin-resistant Clostridioides difficile CB1934 harboring rpoBQ489K mutant at 1:1 compound to rifampicin molar ratio measured after 3 days in presence of rifampicin; format: functional; settings: CB1934, 72 h, time 3 day
Helicobacter pylori [21] = test: Antibacterial activity against Helicobacter pylori ATCC 700392 at 1:1 compound to rifampicin molar ratio measured after 5 days in presence of rifampicin by agar dilution method; format: functional; settings: ATCC 700392, 120 h, time 5 day
Summary of the method: (§3)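 Agar dilution per CLSI: two-fold serial dilutions from 100× stocks in Mueller–Hinton agar with aged (≥2 weeks) sheep blood (5% v/v). Strains were wild-type ATCC 700392 (CB1531) and derived mutants carrying defined resistance determinants. MIC was read after 5 days at 35 °C under microaerobic conditions from a campylobacter gas-generating system. Routine culture was on TSA with 5% sheep blood.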

Helicobacter pylori [22] = test: Antibacterial activity against metronidazole/rifampicin-resistant Helicobacter pylori CB1771 harboring rpoBL525I/D530N/rdxAE75stop mutant measured after 5 days by agar dilution method; format: functional; settings: CB1771, 120 h, time 5 day; summary of the method: as §1
Fannyhessea vaginae = test: Antibacterial activity against Atopobium vaginae BAA-55; format: functional
Helicobacter pylori [23] = test: Antibacterial activity against Helicobacter pylori clinical isolate China; format: functional
Clostridioides difficile [24] = test: Antibacterial activity against fluoroquinolone-resistant Clostridioides difficile CB1939 at 1:1 compound to rifampicin molar ratio measured after 3 days in presence of rifampicin; format: functional; settings: CB1939, 72 h, time 3 day
Bacteroides fragilis = test: Antibacterial activity against metronidazole-resistant Bacteroides fragilis MMX 3387; format: functional
Gardnerella vaginalis [25] = test: Antibacterial activity against Gardnerella vaginalis clinical isolate China; format: functional
Clostridium sporogenes = test: Antibacterial activity against Clostridium sporogenes ATCC 19404; format: functional
Helicobacter pylori [26] = test: Antibacterial activity against metronidazole/rifampicin-resistant Helicobacter pylori CB1771 harboring rpoBL525I/D530N/rdxAE75stop mutant at 1:1 compound to rifampicin molar ratio measured after 5 days in presence of rifampicin by agar dilution method; format: functional; settings: CB1771, 120 h, time 5 day; summary of the method: as §2
Clostridioides difficile [27] = test: Antibacterial activity against rifampicin/fluoroquinolone-resistant Clostridioides difficile CB1940 harboring rpoBQ489K/gyrAA118S mutant at 1:1 compound to rifampicin molar ratio measured after 3 days in presence of rifampicin; format: functional; settings: CB1940, 72 h, time 3 day
Staphylococcus aureus = test: Antibacterial activity against Staphylococcus aureus ATCC 29213; format: functional
Helicobacter pylori [28] = test: Antibacterial activity against rifampicin-resistant Helicobacter pylori CB1903 harboring rpoBD530V mutant at 1:1 compound to rifabutin molar ratio measured after 5 days in presence of rifabutin by agar dilution method; format: functional; settings: CB1903, 120 h, time 5 day; summary of the method: as §3
Actinomyces naeslundii = test: Antibacterial activity against Actinomyces naeslundii ATCC 1210; format: functional
Gardnerella vaginalis [29] = test: Antibacterial activity against Gardnerella vaginalis clinical isolate USA; format: functional

`CC[C@H]1OC(=O)[C@H](C)[C@@H](O[C@H]2C[C@@](C)(OC)[C@@H](O)[C@H](C)O2)[C@H](C)[C@@H](O[C@@H]2O[C@H](C)C[C@H](N(C)C)[C@H]2O)[C@](C)(OC)C[C@@H](C)C(=O)[C@H](C)[C@@H](O)[C@]1(C)O` [CLARITHROMYCIN] showed an Activity (Helicobacter pylori [1]) of 2.85 log10CFU.
Work on `Cc1ncc([N+](=O)[O-])n1CCO` [METRONIDAZOLE] yielded an MIC (Gardnerella vaginalis [2]) of 4 µg/mL (≈ 23.4 µM), an MIC (Clostridioides difficile [3]) of no more than 0.03 µg/mL and an MIC (Clostridioides difficile [4]) greater than 8 µg/mL. For the same compound, the MIC (Helicobacter pylori [5]) was 32 µg/mL (≈ 187 µM), the MIC (Clostridioides difficile [6]) was 2 µg/mL and the MIC (Helicobacter pylori [7]) was no more than 0.002 µg/mL. For the same compound, the MIC90 (Helicobacter pylori [8]) was 128 µg/mL (≈ 748 µM), the MIC (Helicobacter pylori [9]) was greater than 32 µg/mL and the MIC (Phocaeicola vulgatus) was 128 µg/mL (≈ 748 µM). For the same compound, the MIC (Helicobacter pylori [10]) was 8 µg/mL, the MIC (Gardnerella vaginalis [11]) was 4 µg/mL (≈ 23.4 µM) and the MIC (Clostridioides difficile [12]) was 0.12 µg/mL (≈ 0.701 µM). For the same compound, the MIC (Helicobacter pylori [13]) was no more than 0.002 µg/mL, the MIC (Campylobacter gracilis) was greater than 256 µg/mL and the Activity (Syrian golden hamster) was 100%. It also gave an MIC (Clostridioides difficile [14]) of no more than 0.06 µg/mL, an MIC90 (Clostridioides difficile [14]) of 0.125 µg/mL (≈ 0.73 µM) and an MIC (Helicobacter pylori [15]) of 32 µg/mL (≈ 187 µM). For the same compound, the MIC (Helicobacter pylori [16]) was greater than 32 µg/mL, the MIC (Clostridioides difficile [17]) was no more than 0.03 µg/mL and the MIC (Helicobacter pylori [18]) was 8 µg/mL. For the same compound, the MIC [19] was 1 µg/mL (≈ 5.84 µM), the MIC (Fusobacterium nucleatum) was 0.06 µg/mL (≈ 0.351 µM) and the MIC (Veillonella parvula) was 2 µg/mL (≈ 11.7 µM). For the same compound, the MIC (Bacteroides uniformis) was greater than 256 µg/mL, the MIC (Peptostreptococcus sp.) was 1 µg/mL (≈ 5.84 µM) and the MIC (Clostridioides difficile [20]) was 2 µg/mL. For the same compound, the MIC (Helicobacter pylori [21]) was 0.5 µg/mL, the MIC (Helicobacter pylori [22]) was 32 µg/mL (≈ 187 µM) and the MIC (Fannyhessea vaginae) was 128 µg/mL (≈ 748 µM). The MIC (Helicobacter pylori [23]) was no less than 0.25 µg/mL, the MIC90 (Helicobacter pylori [23]) was no less than 16 µg/mL and the MIC (Clostridioides difficile [24]) was no more than 0.03 µg/mL. For the same compound, the MIC (Bacteroides fragilis) was greater than 256 µg/mL, the MIC (Gardnerella vaginalis [25]) was no less than 16 µg/mL and the MIC90 (Gardnerella vaginalis [25]) was no less than 32 µg/mL. The MIC (Clostridium sporogenes) was 0.06 µg/mL (≈ 0.351 µM), the MIC (Helicobacter pylori [26]) was greater than 32 µg/mL and the MIC (Clostridioides difficile [27]) was 2 µg/mL. For the same compound, the MIC (Staphylococcus aureus) was greater than 32 µg/mL, the MIC (Helicobacter pylori [28]) was 1 µg/mL and the MIC (Actinomyces naeslundii) was 256 µg/mL (≈ 1500 µM). It also gave an MIC (Gardnerella vaginalis [29]) of no less than 2 µg/mL and an MIC90 (Gardnerella vaginalis [29]) of 64 µg/mL (≈ 374 µM).

— ChEMBL document CHEMBL5131497, “Design, Synthesis, and Characterization of TNP-2198, a Dual-Targeted Rifamycin-Nitroimidazole Conjugate with Potent Activity against Microaerophilic and Anaerobic Bacterial Pathogens” (J Med Chem, 2022)
